Assay results published in ChEMBL document CHEMBL4699389, “Design and synthesis of a bivalent probe targeting the putative mu opioid receptor and chemokine receptor CXCR4 heterodimer” (RSC Med Chem, 2020).
Activity calls are given as the source filed them. No cut-off for these calls is given here.

Experiments:
[1] = target: Mu-type opioid receptor (Mus musculus) (UniProt P42866); test: Agonist activity at mouse MOR expressed in CHO cells assessed as increase in calcium influx incubated for 15 mins by Fluo-4AM dye based fluorescence assay; type: functional, cell-based
In short: (§1)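 Cells transiently transfected with Gqi5 (Lipofectamine 2000), plated at […] per well and grown to confluence. At 48 h post-transfection, loaded with fluo-4 AM plus probenecid in HBSS-HEPES-Ca-Mg buffer for 45 min. Ligands tested alone at 0.3 nM to 3 μM. Ca²⁺ followed as RFU for 90 s on FlexStation3. Triplicate doses, at least 4 repeats.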

[2] = target: T1, Mu-type opioid receptor (Mus musculus, UniProt P42866); test: Antagonist activity at mouse MOR expressed in CHO cells assessed as decrease in DAMGO-induced calcium influx incubated for 15 mins followed by DAMGO stimulation and measured after 90 sec by Fluo-4AM dye based fluorescence assay; type: functional, cell-based
In short: (§2)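 Gqi5-transfected cells, 48 h post-transfection, loaded with fluo-4 AM/probenecid for 45 min. Pre-incubated 15 min with compound at varying concentrations, then agonist added: SDF-1 for CXCR4-HOS, DAMGO for MOR-CHO. RFU read for 90 s on FlexStation3. IC50 from peak values by non-linear regression. Triplicate doses, at least 4 repeats.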

[3] = target: T1, Mu-type opioid receptor; test: Displacement of [3H]-NLX from mouse MOR expressed in CHO cells incubated for 1.5 hrs by radioligand binding assay; type: cell-based
[4] = target: T2, C-X-C chemokine receptor type 4 (Homo sapiens, UniProt P61073); test: Agonist activity at […] (unknown origin) expressed in HOS cells assessed as increase in calcium influx incubated for 15 mins by Fluo-4AM dye based fluorescence assay; type: functional, cell-based; in short: as §1
[5] = target: T2, C-X-C chemokine receptor type 4; test: Binding affinity to CXCR4 (unknown origin) expressed in CHO cells incubated for 40 mins by immunofluorescence assay; type: cell-based
In short: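 Trypsinized CHO-CXCR4 cells (5×10⁵ per well) in FACS buffer (0.5% BSA, 0.05% azide in PBS). Incubated 40 min on ice with mouse anti-human CD184 (1:2000) plus graded compound concentrations, then with anti-mouse IgG-FITC (1:1000) for 30 min on ice. IC50 from at least three independent experiments.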

[6] = target: T2, C-X-C chemokine receptor type 4; test: Antagonist activity at CXCR4 (unknown origin) expressed in HOS cells assessed as decrease in SDF1-induced calcium influx incubated for 15 mins followed by SDF1 stimulation and measured after 90 sec by Fluo-4AM dye based fluorescence assay; type: functional, cell-based; in short: as §2

T1 sequence (P42866 whole entry): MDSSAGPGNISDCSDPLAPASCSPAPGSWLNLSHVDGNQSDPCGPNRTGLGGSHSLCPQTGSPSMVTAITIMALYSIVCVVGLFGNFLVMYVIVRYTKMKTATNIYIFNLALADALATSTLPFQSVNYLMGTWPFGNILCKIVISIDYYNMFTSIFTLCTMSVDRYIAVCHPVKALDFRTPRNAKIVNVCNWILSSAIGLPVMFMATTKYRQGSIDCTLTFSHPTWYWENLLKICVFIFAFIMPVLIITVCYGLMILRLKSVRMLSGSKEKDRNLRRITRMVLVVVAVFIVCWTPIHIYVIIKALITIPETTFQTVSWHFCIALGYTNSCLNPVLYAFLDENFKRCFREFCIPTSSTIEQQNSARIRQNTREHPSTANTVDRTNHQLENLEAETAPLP
T2 sequence (P61073 whole entry): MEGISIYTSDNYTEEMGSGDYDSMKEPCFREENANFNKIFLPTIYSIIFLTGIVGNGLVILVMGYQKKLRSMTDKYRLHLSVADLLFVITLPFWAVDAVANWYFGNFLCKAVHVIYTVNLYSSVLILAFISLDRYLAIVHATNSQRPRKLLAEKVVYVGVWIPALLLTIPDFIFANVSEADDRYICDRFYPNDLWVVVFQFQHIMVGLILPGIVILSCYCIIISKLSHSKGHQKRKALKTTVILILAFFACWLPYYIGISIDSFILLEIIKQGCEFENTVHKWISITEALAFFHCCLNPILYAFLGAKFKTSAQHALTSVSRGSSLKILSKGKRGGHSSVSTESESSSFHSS
Mu-type opioid receptor (Mus musculus), sequence (P42866 whole entry): as the sequence (P42866 whole entry) above

In the case of `CNC(=O)COCC(=O)NCCCCCCNC(=O)COCC(=O)N[C@@H]1CC[C@@]2(O)[C@H]3Cc4ccc(O)c5c4[C@@]2(CCN3CC2CC2)[C@H]1O5`, the Activity [1] is reported as “inactive”, the IC50 [2] is reported as 133 nM and the Ki [3] is reported as 2 nM. For the same compound, the Activity [4] was “inactive”.
In the case of `CC1(C)CN2C(CS/C(=N\[C@H]3CC[C@H](CNC(=O)COCC(=O)NCCCCCCNC(=O)COCC(=O)N[C@@H]4CC[C@@]5(O)[C@H]6Cc7ccc(O)c8c7[C@@]5(CCN6CC5CC5)[C@H]4O8)CC3)NC3CCCCC3)=CSC2=N1`, the IC50 [5] is reported as 17200 nM, the IC50 [6] is reported as 3300 nM and the Activity [1] is reported as “inactive”. For the same compound, the IC50 [2] was 61.9 nM, the Ki [3] was 25.4 nM and the Activity [4] was “inactive”.
With `CNC(=O)COCC(=O)NCCCCCCNC(=O)COCC(=O)NC[C@H]1CC[C@H](/N=C(/NC2CCCCC2)SCC2=CSC3=NC(C)(C)CN23)CC1` the IC50 [5] was 74000 nM, the IC50 [6] was 78300 nM and the Activity [4] was “inactive”.
